{"data": "Assay results from different studies", "sample": "plasma", "note": "Compare with care: the assays were run in different laboratories."}
{"Compound": "COc1cc2c3c(n(CCCNCCO)c(=O)c2cc1OC)-c1nc2c(cc1C3=O)OCO2", "species": "male CD-1 mouse", "route": "intravenous", "dose": "1 mg/kg", "measurement": "clearance", "value": "107 mL/min/kg"}
{"Compound": "O=C(C=Cc1ccccc1)Nc1cc(-c2ccnc(N3CCC(O)CC3)c2)ccn1", "species": "female Sprague-Dawley rat", "route": "intravenous", "dose": "5 mg/kg", "measurement": "Tmax", "value": "4.98 min"}
{"Compound": "CC1=NN(/C(=N/c2nnc(C)s2)Nc2ccc(C)c(C)c2)C(c2cc(F)c(F)c(F)c2)S1 (stereo not drawn)", "species": "male CD-1 mouse", "route": "intravenous", "dose": "1 mg/kg", "measurement": "clearance", "value": "121 mL/min/kg"}
{"Compound": "CC(=O)CC(=O)C1CC(C)C(=O)C1=O (stereo not drawn)", "species": "male Sprague-Dawley rat", "route": "oral", "dose": "100 mg/kg", "measurement": "Tmax", "value": "4.8 min"}
{"Compound": "N[C@@H](CC(=O)O)Cn1nnc(-c2ccc(Oc3ncc(Cl)cc3F)cc2)n1", "species": "male beagle dog", "route": "oral", "dose": "0.5 mg/kg", "measurement": "Cmax", "value": "5.7 ng/mL"}
{"Compound": "O=C1CCC(N2Cc3cc(Nc4noc5cc(F)ccc45)ccc3C2=O)C(=O)N1 (stereo not drawn)", "species": "female CD-1 mouse", "route": "intravenous", "dose": "3 mg/kg", "measurement": "clearance", "value": "55 mL/min/kg"}
{"Compound": "CCN1CCN(Cc2ccc(NC(=O)c3ccc(C)c(NC(=O)c4cncc(-c5cccs5)c4)c3)cc2C(F)(F)F)CC1", "species": "mouse", "route": "intraperitoneal", "dose": "20 mg/kg", "setting": "single dose", "measurement": "CL/F", "value": "151 mL/min/kg"}
{"Compound": "Cc1cc2sc(N)nc2c2cccnc12", "species": "female BALB/c mouse", "route": "intraperitoneal", "dose": "30 mg/kg", "setting": "single dose", "measurement": "CL/F", "value": "11 mL/min/kg"}
{"Compound": "O=C1CC[C@H](N2Cc3cc(N4CCN(CC5CCN(c6ccc([C@@H]7c8ccc(O)cc8CC[C@@H]7c7ccccc7)cc6)CC5)CC4)ccc3C2=O)C(=O)N1", "species": "female Sprague-Dawley rat", "route": "oral", "dose": "20 mg/kg", "setting": "fed", "measurement": "Tmax", "value": "320 min"}
{"Compound": "Cc1cc([C@@H](C)Nc2ccccc2C(=O)O)c2nc(N3CCC(F)(F)CC3)c(C#N)c(=O)n2c1", "species": "male beagle dog", "route": "intravenous", "dose": "2 mg/kg", "measurement": "clearance", "value": "64 mL/min/kg"}
{"Compound": "N#C[C@@]12C[C@@H]1[C@@H](n1cnc3c(N[C@@H](C4CCC4)C4CC4)nc(I)nc31)[C@H](O)[C@@H]2O", "species": "male Wistar rat", "route": "oral", "dose": "10 mg/kg", "measurement": "Tmax", "value": "120 min"}
{"Compound": "CC(=Nc1ccc(N=Cc2cnccn2)cc1)N(C)C", "species": "male Sprague-Dawley rat", "route": "oral", "dose": "200 mg/kg", "measurement": "Tmax", "value": "4.98 min"}
{"Compound": "CCNCCCn1c2c(c3cc(OC)c(OC)cc3c1=O)C(=O)c1cc3c(nc1-2)OCO3", "species": "male CD-1 mouse", "route": "intravenous", "dose": "1 mg/kg", "measurement": "clearance", "value": "107 mL/min/kg"}
{"Compound": "Cc1c(C(=O)O)ccc2c3n(nc12)[C@@H]1[C@H](C3)N(CC2CC2)[C@@]2(C(=O)Nc3cc(Cl)ccc32)[C@H]1c1cccc(Cl)c1F", "species": "male dog", "route": "oral", "dose": "2 mg/kg", "measurement": "Cmax", "value": "3.5 µM"}
{"Compound": "O=C1CCC(N2Cc3cc(NC(=O)c4cccc(F)c4)ccc3C2=O)C(=O)N1 (stereo not drawn)", "species": "female CD-1 mouse", "route": "intravenous", "dose": "3 mg/kg", "measurement": "clearance", "value": "24 mL/min/kg"}
